# Measured values from ChEMBL document CHEMBL4823277, “Novel chalcone-conjugated, multi-flexible end-group coumarin thiazole hybrids as potential antibacterial repressors against methicillin-resistant Staphylococcus aureus” (Eur J Med Chem, 2021).
# Activity calls are given as the source filed them. The calls are words filed in the database; no cut-off is given here.
# How the values were obtained:
# [1] = tested on: Staphylococcus aureus; test: Antibacterial activity against Staphylococcus aureus ATCC 29213 by microbroth dilution method; type: functional
# [2] = tested on: Enterococcus faecalis; test: Antibacterial activity against Enterococcus faecalis by microbroth dilution method; type: functional
# [3] = tested on: Staphylococcus aureus; test: Antibacterial activity against methicillin-resistant Staphylococcus aureus up to 50 ug/ml measured after 7 passages by resistance development assay; type: functional, organism-based; settings: dose microg/ml <=50
# [4] = tested on: Escherichia coli; test: Antibacterial activity against Escherichia coli ATCC 25922 by microbroth dilution method; type: functional
# [5] = tested on: Cell membrane; test: Induction of membrane permeabilization in methicillin resistant Staphylococcus aureus at 12 times MIC measured after 60 mins by propidium iodide staining based fluorescence assay
# Procedure, shortened: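 PI–DNA fluorescence intensity was followed over time up to and beyond 60 min, compared with an untreated control.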
# [6] = tested on: Pseudomonas aeruginosa; test: Antibacterial activity against Pseudomonas aeruginosa by microbroth dilution method; type: functional
# [7] = tested on: Staphylococcus aureus; test: Synergistic antibacterial activity against methicillin resistant Staphylococcus aureus N315 assessed as fractional inhibitory concentration index in presence of norfloxacin; type: functional
# [8] = tested on: DNA; test: Binding affinity to methicillin-resistant Staphylococcus aureus DNA assessed as decrease in absorption of compound-DNA complex by UV-vis spectroscopy; type: nucleic-acid assay
# [9] = tested on: DNA; test: Binding affinity to methicillin-resistant Staphylococcus aureus DNA assessed as maximum absorption peak at 260 nm by UV-vis spectroscopy; type: nucleic-acid assay
# [10] = tested on: Klebsiella pneumoniae; test: Antibacterial activity against Klebsiella pneumonia by microbroth dilution method; type: functional
# [11] = tested on: Klebsiella pneumoniae; test: Potentiation of norfloxacin-induced antibacterial activity against Klebsiella pneumoniae assessed as norfloxacin MIC; type: functional
# [12] = tested on: Staphylococcus aureus; test: Bactericidal activity against methicillin-resistant Staphylococcus aureus assessed as decrease in viable cells at 4 times MIC measured after 2 hrs by time kill assay; type: functional
# Procedure, shortened: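 Time-kill kinetics against MRSA at 4 × MIC. Viable cells were counted as CFU/mL over time, including the 2 h point.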
# [13] = tested on: Staphylococcus aureus; test: Antibacterial activity against methicillin-resistant Staphylococcus aureus N315 by microbroth dilution method; type: functional
# Procedure, shortened: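 Minimum inhibitory concentration against MRSA N315 determined by micro broth dilution in microdilution plates.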
# [14] = tested on: Escherichia coli; test: Additive antibacterial activity against Escherichia coli assessed as fractional inhibitory concentration index in presence of norfloxacin; type: functional
# [15] = tested on: Enterococcus faecalis; test: Potentiation of norfloxacin-induced antibacterial activity against Enterococcus faecalis assessed as norfloxacin MIC; type: functional
# [16] = tested on: Staphylococcus aureus; test: Antibacterial activity against Staphylococcus aureus by microbroth dilution method; type: functional
# [17] = tested on: Escherichia coli; test: Antibacterial activity against Escherichia coli by microbroth dilution method; type: functional
# [18] = tested on: Enterococcus faecalis; test: Indifferent antibacterial activity against Enterococcus faecalis assessed as fractional inhibitory concentration index in presence of norfloxacin; type: functional
# [19] = tested on: Acinetobacter baumannii; test: Antibacterial activity against Acinetobacter baumannii by microbroth dilution method; type: functional
# [20] = tested on: Klebsiella pneumoniae; test: Additive antibacterial activity against Klebsiella pneumoniae assessed as fractional inhibitory concentration index in presence of norfloxacin; type: functional
# [21] = tested on: Escherichia coli; test: Potentiation of norfloxacin-induced antibacterial activity against Escherichia coli assessed as norfloxacin MIC; type: functional
# [22] = tested on: Pseudomonas aeruginosa; test: Antibacterial activity against Pseudomonas aeruginosa ATCC 27853 by microbroth dilution method; type: functional
# [23] = tested on: DNA; test: Binding affinity to methicillin-resistant Staphylococcus aureus DNA assessed as compound-DNA interaction causing DNA replication blockage by neutral red uptake assay; type: nucleic-acid assay
# [24] = tested on: Staphylococcus aureus; test: Antibacterial activity against Staphylococcus aureus ATCC 25923 by microbroth dilution method; type: functional
# [25] = tested on: L02; test: Cytotoxicity against human L02 cells assessed as effect on cell viability up to 500 ug/ml by MTT assay; type: cell-based; settings: dose <=500 µg/ml
# Procedure, shortened: (§1)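 MTT viability assay on human hepatocyte LO2 cells and RAW 264.7 cells. The test hybrid was applied over a rising concentration series up to 500. The read-out was the percentage of living cells.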
# [26] = tested on: RAW264.7; test: Cytotoxicity against mouse RAW264.7 cells assessed as effect on cell viability up to 500 ug/ml by MTT assay; type: cell-based; settings: dose <=500 µg/ml; procedure, shortened: as §1
structure (smiles),measurement,setting,value
COc1ccc(/C=C(\Oc2ccc3c(CN(CCO)CCO)cc(=O)oc3c2)C(=O)c2nccs2)cc1,MIC,[1],122 µM
same,MIC,[2],61 µM
same,Activity,[3],Active
same,MIC,[4],244 µM
same,Activity,[5],Active
same,MIC,[6],122 µM
same,fractional inhibitory concentration index (FICI),[7],0.45
same,Activity,[8],Active
same,Activity,[9],Active
same,MIC,[10],61 µM
same,MIC,[11],0.953 10^-3mM
same,Activity,[12],<10 CFU/ml
same,MIC,[13],4 µM
same,fractional inhibitory concentration index (FICI),[14],0.51
same,MIC,[15],1.906 10^-3mM
same,MIC,[16],61 µM
same,MIC,[17],15 µM
same,fractional inhibitory concentration index (FICI),[18],1.34
same,MIC,[19],244 µM
same,fractional inhibitory concentration index (FICI),[20],0.58
same,MIC,[21],0.234 10^-3mM
same,MIC,[22],244 µM
same,Activity,[23],Active
same,MIC,[24],122 µM
same,Activity,[25],Non-Toxic
same,Activity,[26],Non-Toxic
